Experimental data from different studies.
Each line is one published result; the experiments were not run side by side.
EGFR L858R/T790M: Epidermal growth factor receptor (EGFR, Homo sapiens, UniProt P00533, L858R/T790M)
EGFR L861Q: Epidermal growth factor receptor (EGFR, Homo sapiens, UniProt P00533, L861Q)

C1=C/COCc2cc(ccc2OCCN2CCCC2)Nc2nccc(n2)-c2cccc(c2)COC/1 — remaining binding (Epidermal growth factor receptor (EGFR, Homo sapiens, UniProt P00533, del747-752/P753S); binding; 0.1 µM): 99%
COc1ccc2oc(-c3ccc4nc(N)oc4c3)c/c(=N\c3ccccc3NC(=O)CCN)c2c1 — remaining signal (EGFR L858R/T790M; cell-free assay; 1 µM): 106%
CC#CC(=O)N1CCC[C@H]1c1nc(-c2ccc(C(=O)Nc3ccccn3)cc2)c2c(N)nccn12 — inhibition (Epidermal growth factor receptor (EGFR, Homo sapiens, UniProt P00533, G719C); enzyme activity; inhibitor; 1 µM): 3%
Cc1ccc(NC(=O)c2ccnc(C(F)(F)F)c2)cc1-c1cc(OCCO)nc(N2CCOCC2)c1 — remaining binding (EGFR L858R/T790M; binding; 1 µM): 84%
C=CC(=O)N1CCC([C@@H]2CCNc3c(C(N)=O)c(-c4ccc(Oc5ccccc5)cc4)nn32)CC1 — inhibition (EGFR L861Q; cell-free assay; 1 µM): 73%
CN1CCN(C(=O)c2ccc(NC(=O)Nc3ccc(N(C)c4ccnc(Nc5ccc(CS(C)(=O)=O)cc5)n4)cc3)cc2)CC1 — remaining binding (Epidermal growth factor receptor (EGFR, Homo sapiens, UniProt P00533, del746-750); binding; 1 µM): 87%
CO[C@@H]1[C@H](N(C)C(=O)c2ccccc2)C[C@H]2O[C@]1(C)n1c3ccccc3c3c4c(c5c6ccccc6n2c5c31)C(=O)NC4 — inhibition (Epidermal growth factor receptor (EGFR, Homo sapiens, UniProt P00533); enzyme activity; inhibitor; 1 µM): 55%
COc1ccc2[nH]c3c4[nH]c5ccc(OC)cc5c4c4c(c3c2c1)C(=O)NC4=O — remaining binding (Epidermal growth factor receptor (EGFR, Homo sapiens, UniProt P00533, T790M); binding; 1 µM): 45%
CCCCC(=O)Nc1ccc(-c2ccc3ncn(CCC)c(=O)c3c2)cn1 — remaining binding (EGFR L861Q; binding; competition with immobilised ligand; 0.5 µM): 100%
